{
  "source": "ChEMBL document CHEMBL3526048",
  "about": "“In vitro metabolism of rivoglitazone, a novel peroxisome proliferator-activated receptor γ agonist, in rat, monkey, and human liver microsomes and freshly isolated hepatocytes” (Drug Metab Dispos, 2011)",
  "key": {"[1]": {"experiment": "Drug metabolism in human hepatocytes assessed as formation of 3-(4-((6-methoxy-1-methyl-1H-benzo[d]imidazol-2-yl)methoxy)phenyl)-2-(methylsulfonyl)propanamide at 30 uM after 3 hrs by radio-HPLC/LC-MS/MS analysis in presence of NADPH-generating system/SAM", "assay_type": "ADME, cell-based, Hepatocyte"}, "[2]": {"target": "T1, UDP-glucuronosyltransferase 1A10 (Homo sapiens, UniProt Q9HAW8)", "T1 sequence (Q9HAW8 whole entry)": "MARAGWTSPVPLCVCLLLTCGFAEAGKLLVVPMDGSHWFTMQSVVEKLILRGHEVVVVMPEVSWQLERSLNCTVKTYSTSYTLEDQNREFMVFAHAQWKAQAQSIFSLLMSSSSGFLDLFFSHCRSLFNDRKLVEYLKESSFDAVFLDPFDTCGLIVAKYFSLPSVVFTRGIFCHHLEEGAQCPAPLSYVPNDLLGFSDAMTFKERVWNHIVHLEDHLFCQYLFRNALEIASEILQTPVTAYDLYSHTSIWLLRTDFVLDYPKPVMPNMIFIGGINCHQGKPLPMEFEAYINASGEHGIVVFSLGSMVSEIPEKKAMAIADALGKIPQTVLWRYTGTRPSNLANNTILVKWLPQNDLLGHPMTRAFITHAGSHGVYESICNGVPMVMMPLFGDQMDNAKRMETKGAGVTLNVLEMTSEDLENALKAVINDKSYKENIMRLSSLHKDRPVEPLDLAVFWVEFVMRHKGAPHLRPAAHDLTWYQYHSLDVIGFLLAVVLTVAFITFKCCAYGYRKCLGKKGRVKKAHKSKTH", "experiment": "Activity of human UGT1A10 expressed in microsomes isolated from baculovirus infected insect cell assessed as enzyme-mediated (2S,3S,4S,5R,6R)-6-((1-carboxy-2-(4-((6-methoxy-1-methyl-1H-benzo[d]imidazol-2-yl)methoxy)phenyl)ethylthio)carbonylamino)-3,4,5-trihydroxytetrahydro-2H-pyran-2-carboxylic acid formation at 20 uM after 4 hrs by radio-HPLC/LC-MS/MS analysis in presence of UDPGA", "assay_type": "ADME", "summary_of_the_method": "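Alamethicin (50 μg/mg protein, 15 min on ice) pretreated expressed human UGT microsomes (1 mg/ml protein) from baculovirus-infected insect cells. Incubation with [¹⁴C]rivoglitazone (20 μM) in 100 mM Tris-HCl (pH 7.5) with 10 mM MgCl₂, started by 5 mM UDPGA, 4 h at 37°C with shaking. UGT insect-cell control supersomes were run alongside. Acetonitrile stop, concentrated supernatant analysed by radio-HPLC, LC-MS and LC-MS/MS.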"}, "[3]": {"experiment": "Drug metabolism in rat hepatocytes assessed as formation of 5-(4-((6-hydroxy-1-methyl-1H-benzo[d]imidazol-2-yl)methoxy)benzyl)thiazolidine-2,4-dione at 30 uM after 3 hrs by radio-HPLC/LC-MS/MS analysis in presence of NADPH-generating system and NADPH-generating system/SAM", "assay_type": "ADME, cell-based, Hepatocyte"}, "[4]": {"target": "Cytochrome P450 2D6 (Homo sapiens, UniProt P10635)", "sequence (P10635 whole entry)": "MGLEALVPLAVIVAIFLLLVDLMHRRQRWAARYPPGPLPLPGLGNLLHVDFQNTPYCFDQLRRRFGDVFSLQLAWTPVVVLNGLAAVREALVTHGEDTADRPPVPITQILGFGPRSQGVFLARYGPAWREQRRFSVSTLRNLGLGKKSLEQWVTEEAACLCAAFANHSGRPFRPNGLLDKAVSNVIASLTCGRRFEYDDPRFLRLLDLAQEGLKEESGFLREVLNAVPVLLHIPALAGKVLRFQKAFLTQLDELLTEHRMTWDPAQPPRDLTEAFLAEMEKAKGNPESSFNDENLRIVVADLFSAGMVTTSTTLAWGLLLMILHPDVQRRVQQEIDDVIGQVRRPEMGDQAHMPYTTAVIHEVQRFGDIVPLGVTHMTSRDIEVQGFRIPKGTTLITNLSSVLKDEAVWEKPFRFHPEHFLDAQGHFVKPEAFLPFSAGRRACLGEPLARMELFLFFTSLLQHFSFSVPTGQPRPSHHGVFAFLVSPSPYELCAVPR", "experiment": "(§1) Activity of human CYP2D6 expressed in microsomes isolated from baculovirus infected insect cell assessed as enzyme-mediated 2-mercapto-3-(4-((6-methoxy-1-methyl-1H-benzo[d]imidazol-2-yl)methoxy)phenyl)propanamide formation at 20 uM after 2 hrs by radio-HPLC/LC-MS/MS analysis in presence of NADPH-generating system and NADPH-generating system/SAM", "assay_type": "ADME"}, "[5]": {"target": "Cytochrome P450 3A5 (Homo sapiens, UniProt P20815)", "sequence (P20815 whole entry)": "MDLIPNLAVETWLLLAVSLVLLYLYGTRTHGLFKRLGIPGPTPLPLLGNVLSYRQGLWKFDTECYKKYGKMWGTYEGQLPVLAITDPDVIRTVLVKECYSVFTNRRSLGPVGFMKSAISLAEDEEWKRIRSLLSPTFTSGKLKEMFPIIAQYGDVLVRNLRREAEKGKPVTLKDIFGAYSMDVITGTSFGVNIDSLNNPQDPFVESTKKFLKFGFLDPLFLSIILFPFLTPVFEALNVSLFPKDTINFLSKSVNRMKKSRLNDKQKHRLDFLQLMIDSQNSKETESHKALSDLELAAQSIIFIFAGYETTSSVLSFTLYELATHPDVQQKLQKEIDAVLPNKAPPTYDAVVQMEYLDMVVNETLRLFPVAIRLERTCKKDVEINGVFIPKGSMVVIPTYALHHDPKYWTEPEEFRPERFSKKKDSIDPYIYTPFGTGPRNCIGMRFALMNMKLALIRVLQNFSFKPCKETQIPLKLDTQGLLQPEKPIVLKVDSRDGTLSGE", "experiment": "as §1, with “CYP3A5” for “CYP2D6”", "assay_type": "ADME", "summary_of_the_method": "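cDNA-expressed human CYP3A5 in baculovirus-insect-cell microsomes (1 mg/ml protein) was incubated with [¹⁴C]rivoglitazone (20 μM) in 50 mM potassium phosphate (pH 7.4) or 100 mM Tris-HCl (pH 7.5). NADPH-generating system: 2 mM NADP⁺, 20 mM glucose 6-phosphate, 2 units/ml G6PDH, 10 mM MgCl₂. Incubation ran 2 h at 37°C with shaking; insect-cell control supersomes served as control. Acetonitrile stop, supernatant concentrated, then radio-HPLC, LC-MS and LC-MS/MS.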"}, "[6]": {"target": "T2, UDP-glucuronosyltransferase 1A4 (Homo sapiens, UniProt P22310)", "T2 sequence (P22310 whole entry)": "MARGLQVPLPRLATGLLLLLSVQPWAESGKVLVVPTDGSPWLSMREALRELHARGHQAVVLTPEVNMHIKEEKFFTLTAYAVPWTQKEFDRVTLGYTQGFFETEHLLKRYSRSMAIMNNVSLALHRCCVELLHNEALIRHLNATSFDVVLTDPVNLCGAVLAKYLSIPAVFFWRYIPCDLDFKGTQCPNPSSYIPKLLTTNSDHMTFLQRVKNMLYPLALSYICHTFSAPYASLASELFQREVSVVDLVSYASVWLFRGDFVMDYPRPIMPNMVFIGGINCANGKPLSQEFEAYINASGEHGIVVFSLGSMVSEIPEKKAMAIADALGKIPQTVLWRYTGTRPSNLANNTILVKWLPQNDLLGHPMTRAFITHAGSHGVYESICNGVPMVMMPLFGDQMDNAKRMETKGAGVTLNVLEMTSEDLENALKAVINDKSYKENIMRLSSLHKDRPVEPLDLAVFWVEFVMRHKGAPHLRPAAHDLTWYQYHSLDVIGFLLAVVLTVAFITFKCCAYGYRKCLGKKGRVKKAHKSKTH", "experiment": "Activity of human UGT1A4 expressed in microsomes isolated from baculovirus infected insect cell assessed as enzyme-mediated (2S,3S,4S,5R,6R)-3,4,5-trihydroxy-6-(5-(4-((6-methoxy-1-methyl-1H-benzo[d]imidazol-2-yl)methoxy)benzyl)-2,4-dioxothiazolidin-3-yl)tetrahydro-2H-pyran-2-carboxylic acid formation at 20 uM after 4 hrs by radio-HPLC/LC-MS/MS analysis in presence of UDPGA", "assay_type": "ADME"}, "[7]": {"target": "T3, Cytochrome P450 1A2 (Homo sapiens, UniProt P05177)", "T3 sequence (P05177 whole entry)": "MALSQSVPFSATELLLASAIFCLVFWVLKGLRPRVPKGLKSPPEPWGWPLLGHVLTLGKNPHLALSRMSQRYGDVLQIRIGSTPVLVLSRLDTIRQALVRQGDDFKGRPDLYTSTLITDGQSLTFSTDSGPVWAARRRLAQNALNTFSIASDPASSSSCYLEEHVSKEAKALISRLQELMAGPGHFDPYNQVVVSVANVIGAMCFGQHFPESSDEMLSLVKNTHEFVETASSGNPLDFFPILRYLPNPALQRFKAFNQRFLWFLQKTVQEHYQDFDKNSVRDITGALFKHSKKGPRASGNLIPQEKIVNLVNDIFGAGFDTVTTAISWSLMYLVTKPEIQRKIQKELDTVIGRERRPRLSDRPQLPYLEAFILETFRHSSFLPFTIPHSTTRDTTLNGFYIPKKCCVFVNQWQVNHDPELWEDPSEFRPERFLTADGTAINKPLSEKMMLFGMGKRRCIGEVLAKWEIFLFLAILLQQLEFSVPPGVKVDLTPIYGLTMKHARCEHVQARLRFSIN", "experiment": "Activity of human CYP1A2 expressed in microsomes isolated from baculovirus infected insect cell assessed as enzyme-mediated 3-(4-((6-methoxy-1-methyl-1H-benzo[d]imidazol-2-yl)methoxy)phenyl)-2-(methylthio)propanamide formation at 20 uM after 2 hrs by radio-HPLC/LC-MS/MS analysis in presence of NADPH-generating system/SAM", "assay_type": "ADME"}, "[8]": {"target": "Cytochrome P450 2C9 (Homo sapiens, UniProt P11712)", "sequence (P11712 whole entry)": "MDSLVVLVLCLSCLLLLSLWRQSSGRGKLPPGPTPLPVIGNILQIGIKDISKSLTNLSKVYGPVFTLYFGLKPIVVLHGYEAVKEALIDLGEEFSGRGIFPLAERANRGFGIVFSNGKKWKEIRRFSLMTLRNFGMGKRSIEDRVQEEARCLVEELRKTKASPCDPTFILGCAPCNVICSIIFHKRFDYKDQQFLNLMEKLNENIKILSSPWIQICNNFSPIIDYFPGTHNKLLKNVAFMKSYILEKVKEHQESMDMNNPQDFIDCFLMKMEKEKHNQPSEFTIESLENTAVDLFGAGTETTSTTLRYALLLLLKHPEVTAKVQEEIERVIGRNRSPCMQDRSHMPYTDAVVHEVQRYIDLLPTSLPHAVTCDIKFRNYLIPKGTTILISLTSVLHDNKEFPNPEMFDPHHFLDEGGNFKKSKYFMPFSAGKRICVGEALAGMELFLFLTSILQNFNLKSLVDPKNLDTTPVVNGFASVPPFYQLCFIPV", "experiment": "Activity of human CYP2C9 expressed in microsomes isolated from baculovirus infected insect cell assessed as enzyme-mediated 2-hydroxy-3-(4-((6-methoxy-1-methyl-1H-benzo[d]imidazol-2-yl)methoxy)phenyl)propanamide formation at 20 uM after 2 hrs by radio-HPLC/LC-MS/MS analysis in presence of NADPH-generating system and NADPH-generating system/SAM", "assay_type": "ADME"}},
  "data": [
    {"smiles": "COc1ccc2nc(COc3ccc(C[14CH]4SC(=O)NC4=O)cc3)n(C)c2c1.Cl", "note": "(racemic)", "values": [
      {"measurement": "Drug metabolism", "setting": "[1]", "value": "metabolite_detected"},
      {"measurement": "Drug metabolism", "setting": "[2]", "value": "metabolite_not_detected"},
      {"measurement": "Drug metabolism", "setting": "[3]", "value": "metabolite_detected"},
      {"measurement": "Drug metabolism", "setting": "[4]", "value": "metabolite_detected"},
      {"measurement": "Drug metabolism", "setting": "[5]", "value": "metabolite_detected"},
      {"measurement": "Drug metabolism", "setting": "[6]", "value": "metabolite_not_detected"},
      {"measurement": "Drug metabolism", "setting": "[7]", "value": "metabolite_not_detected"},
      {"measurement": "Drug metabolism", "setting": "[8]", "value": "metabolite_detected"}
    ]}
  ]
}
